Results on 8 compounds are retold here after ChEMBL document CHEMBL4673174, “meta-Substituted benzenesulfonamide: a potent scaffold for the development of metallo-beta-lactamase ImiS inhibitors” (RSC Med Chem, 2020).

In data set [1] the test system is Bacteria. Kind of data set: Inhibition of beta-lactamase ImiS (unknown origin) expressed in Escherichia coli BL21 (DE3) assessed as potentiation of meropenem induced antibacterial activity by measuring meropenem MIC at 64 ug/ml incubated for 16 hrs by CLSI broth microdilution method (reference value: 64 ug/ml). To be noted: dose 64.0 µg/ml. (Dilution methods test growth across graded concentrations, often in twofold steps.)

Data set [2] in a line: Cytotoxicity against mouse L929 cells assessed as cell viability up to 200 uM measured after 48 hrs by MTT assay. The class given is cell-based. The following applies: read-out: Activity. For orientation: Tetrazolium assays rely on reduction of a dye to a coloured formazan, in cell work by metabolically active cells.
Data set [3] concerns Bacteria. Put plainly: Inhibition of bacterial L1 expressed in Escherichia coli BL21 (DE3) at 20 uM using cefazolin as substrate by spectrometry analysis relative to control. A digest of the protocol: (§1)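 Purified L1 or NDM-1; cefazolin (40 μM) substrate, hydrolysis monitored at 262 nm by UV-vis. Inhibitor at 20 μM. Initial rates with and without inhibitor measured in triplicate and averaged; percent inhibition = uninhibited activity (100%) minus residual activity.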

For data set [4], the system named is Bacteria. Put plainly: Inhibition of beta-lactamase ImiS (unknown origin) in expressed Escherichia coli BL21 (DE3) assessed as potentiation of imipenem induced antibacterial activity by measuring imipenem MIC at 64 ug/ml incubated for 16 hrs by CLSI broth microdilution method (reference value: 16 ug/ml). To be noted: dose 64.0 µg/ml. A digest of the protocol:
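E. coli BL21 (DE3) carrying pET26b-ImiS grown in MH broth to OD600 0.5, diluted to 1 × 10^5 CFU mL–1. CLSI broth dilution; imipenem serially diluted, inhibitor at 64 μg mL–1 stock.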

For data set [5], the system named is Bacteria. Kind of data set: Inhibition of bacterial NDM-1 expressed in Escherichia coli BL21 (DE3) at 20 uM using cefazolin as substrate by spectrometry analysis relative to control. The method in brief:
as §1

Data set [6] concerns Bacteria. Kind of data set: Inhibition of bacterial ImiS expressed in Escherichia coli BL21 (DE3) at 20 uM using imipenem as substrate by spectrometry analysis relative to control. A digest of the protocol:
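Purified ImiS with imipenem (40 μM) in 30 mM Tris pH 7.0; inhibitor at 20 μM, DMSO below 0.5%. Hydrolysis followed at 300 nm by UV-vis; initial rates in triplicate, averaged. Percent inhibition = activity without inhibitor (100%) minus residual activity.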

The nature of data set [7]: Inhibition of bacterial ImiS expressed in Escherichia coli BL21 (DE3) using imipenem as substrate preincubated for 3 hrs with enzyme followed by substrate addition by spectrometry analysis. More on the design: species or system Bacteria. A digest of the protocol:
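Purified ImiS preincubated 3 h with inhibitor (six concentrations, 0.01–20 μM; DMSO below 0.5%) in 30 mM Tris pH 7.0, 25 °C; imipenem 40 μM. Hydrolysis read at 300 nm, rates in triplicate. IC50 from linear fit of mean percent inhibition against inhibitor concentration.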

Data set [8] relates to Escherichia coli. Kind of data set: Antibacterial activity against Escherichia coli BL21 (DE3) assessed as inhibition of bacterial growth incubated for 16 hrs by CLSI broth microdilution method. The class given is functional.
Data set [9] is described as follows: Mixed type inhibition of bacterial ImiS using varying levels of imipenem as substrate assessed as hydrolysis by Line weaver Burk plot analysis. More on the design: species or system Bacteria. The method in brief: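 Initial imipenem hydrolysis rates by ImiS at 20, 40, 60, 80 and 100 μM substrate, inhibitor at 0, 1, 5 and 10 μM; 300 nm read-out, triplicate. Mode assigned from Lineweaver–Burk plots; Ki from fits of initial velocity against substrate concentration at each inhibitor level.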

The test system of data set [10] is Mus musculus. Put plainly: In vivo inhibition of beta-lactamase ImiS (unknown origin) expressed in Escherichia coli BL21 (DE3) infected in Kunming mouse assessed as potentiation of meropenem-induced reduction in bacterial load in liver at 10 mg/kg, ip administered after 2 hrs post infection and measured after 24 hrs. The class given is functional, organism-based. A digest of the protocol: (§2)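 Kunming mice (male and female, 20 ± 2 g), six per group, infected ip with 200 μL E. coli BL21 (DE3)-ImiS suspension (OD600 = 1.0). At 2 h, single ip dose: PBS, meropenem 10 mg kg–1, inhibitor 10 mg kg–1, or meropenem plus inhibitor (each 10 mg kg–1). Euthanized 24 h post-infection; 0.1 g spleen and liver homogenized in 1 mL PBS, serially diluted, plated on LB agar for cfu.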

The subject of data set [11] is Escherichia coli. Kind of data set: In vivo antibacterial activity against Escherichia coli BL21(DE3) expressing ImiS infected in Kunming mouse assessed as reduction in bacterial load liver at 10 mg/kg, ip administered after 2 hrs post infection and measured after 24 hrs. The data set is classed as functional, organism-based. The method in brief:
as §2

For data set [12], the system named is Mus musculus. Kind of data set: In vivo antibacterial activity against Escherichia coli BL21 (DE3) expressing ImiS infected in Kunming mouse assessed as reduction in bacterial load spleen at 10 mg/kg, ip administered after 2 hrs post infection and measured after 24 hrs. The class given is functional, organism-based. A digest of the protocol: as §2
In data set [13] the test system is Bacteria. Put plainly: Inhibition of bacterial ImiS expressed in Escherichia coli BL21 (DE3) by measuring hydrolysis of imipenem using imipenem as substrate preincubated for 3 hrs with enzyme followed by substrate addition by isothermal titration calorimetric method. To be noted: dose microM 0.1-10, time 3.0 hrs. The method in brief: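 ITC, single-injection mode, 25 °C, 30 mM Tris with 0.5% DMSO. ImiS (100 nM) preincubated 3 h with inhibitor (0–10 μM), then one 38 μL injection of imipenem (0.5 mM); stirring 750 rpm. Heat flow (dq/dt) recorded every 1 s until return to baseline.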
In general terms: Isothermal titration calorimetry measures the heat released or taken up as one component is titrated into another.

Data set [14] concerns Mus musculus. Kind of data set: In vivo inhibition of beta-lactamase ImiS (unknown origin) expressed in Escherichia coli BL21 (DE3) infected in Kunming mouse assessed as potentiation of meropenem-induced reduction in bacterial load in spleen at 10 mg/kg, ip administered after 2 hrs post infection and measured after 24 hrs. The class given is functional, organism-based. A digest of the protocol:
as §2

Data set [15] deals with Bacteria. Put plainly: Inhibition of bacterial ImiS expressed in Escherichia coli BL21 (DE3) at 10 uM using imipenem as substrate by spectrometry analysis relative to control. A digest of the protocol:
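Time and concentration dependence: ImiS incubated with inhibitor at 0.5, 1 or 5 μM over varying times, or over 0.01–10 μM for the inhibition curve; residual activity against imipenem measured spectrophotometrically at 300 nm in 30 mM Tris pH 7.0.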

In brackets after ≈: the same amount, converted by molar mass. Activity calls are given as the source filed them. The rule behind the calls is not given here.

One may read the inhibition as the change of the read-out against control, counted positive when it falls. Broadly, the IC50 is the concentration that inhibits the measured activity by half. `NS(=O)(=O)c1ccc(NC(=O)c2ccc(Cl)cc2)cc1`: the figures for the MIC in the data set with Bacteria [1] and with Bacteria [4] were 32 µg/mL and 8 µg/mL, respectively. Moreover, in [2], the viability at 48 h was more than 80%. Besides, the inhibition with Bacteria [3] was less than 20%; in the data set on Bacteria [5], less than 20%; in the data set with Bacteria [6], more than 70%. In data set [7], this compound showed an IC50 of 5.1 µM.
`CC(C)(C)c1ccc(C(=O)Nc2ccccc2S(N)(=O)=O)cc1`: the results for the MIC with Bacteria [1] and in the data set with Bacteria [4] were 32 µg/mL and 8 µg/mL, respectively. Further, the viability at 48 h in data set [2] was more than 80%. For the same compound, the inhibition was less than 20% with Bacteria [3], less than 20% with Bacteria [5] and more than 70% in the data set on Bacteria [6]. In data set [7], this compound came in with an IC50 of 4.6 µM.
Regarding `C[C@@H](O)[C@H]1C(=O)N2C(C(=O)O)=C(SCCNC=N)C[C@H]12` [IMIPENEM ANHYDROUS], in the data set with Escherichia coli [8], the MIC is 0.25 µg/mL (≈ 0.835 µM).
By Ki is commonly meant a dissociation constant, usually derived from enzyme kinetics or from competition with a known ligand. For the compound `COC(=O)c1ccc(C(=O)Nc2cccc(S(N)(=O)=O)c2)cc1`, the MIC with Bacteria [1] came to 16 µg/mL; in the data set on Bacteria [4] it was 4 µg/mL. Also, the Ki in data set [9] worked out at 0.55 µM. For the same compound, in data set [2], the viability at 48 h was more than 80%. Also, the inhibition result in the data set on Mus musculus [10] and in the data set with Mus musculus [14] was “Active” in each case. Besides, the inhibition is less than 20% with Bacteria [3]; less than 20% with Bacteria [5]; 95% in the data set on Bacteria [6]; “Dose-dependent effect” in the data set with Bacteria [13]; 92% with Bacteria [15]. Further, the result with Escherichia coli [11] and in the data set on Mus musculus [12] was inactive. Further, the IC50 in data set [7] came to 0.11 µM.
In the case of `COC(=O)c1ccc(C(=O)Nc2ccc(S(N)(=O)=O)cc2)cc1`, the MIC stood at 32 µg/mL in the data set with Bacteria [1] and 8 µg/mL in the data set with Bacteria [4]. In data set [9], the Ki was 8 µM. In addition, the inhibition in the data set on Bacteria [3] is less than 20%; in the data set on Bacteria [5], less than 20%; in the data set with Bacteria [6] it was more than 70%. The compound further showed an IC50 in data set [7] of 7.3 µM.
On to `NS(=O)(=O)c1cccc(NC(=O)c2ccc(Cl)cc2)c1`, for which the figures for the MIC in the data set on Bacteria [1] and with Bacteria [4] were 16 µg/mL and 4 µg/mL, respectively. Further, in data set [2], the viability at 48 h was more than 80%. For the same compound, the inhibition in the data set with Bacteria [3] was less than 20%; with Bacteria [5], less than 20%; with Bacteria [6] it was more than 70%. Also, the half-maximal inhibitory concentration (IC50) in [7] is 0.44 µM.
With `NS(=O)(=O)c1ccc(NC(=O)c2ccc(O)cc2)cc1`, the MIC in the data set on Bacteria [1] came to 32 µg/mL; in the data set with Bacteria [4] it was 8 µg/mL. The inhibition in the data set on Bacteria [3] is less than 20%; in the data set on Bacteria [5], less than 20%; with Bacteria [6], more than 70%. Moreover, the IC50 in [7] amounted to 5.6 µM.
As to `NS(=O)(=O)c1cccc(NC(=O)c2ccc(C(F)(F)F)cc2)c1`, the MIC with Bacteria [1] turned out to be 16 µg/mL; with Bacteria [4], 4 µg/mL. Besides, the inhibition in the data set with Bacteria [3] was less than 20%; with Bacteria [5], less than 20%; with Bacteria [6], more than 70%. In data set [7], this compound had a half-inhibitory concentration (IC50) of 0.31 µM.
